One series relates to Blood. The series is described as follows: Inhibition of IL-8 production in TNFalpha challenged human whole blood after 16 to 18 hrs. Format: functional, tissue-based. The note with it: Homo sapiens, Blood; read-out: IC50. Summed up: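 Heparinized blood from healthy nonmedicated donors, 50% final in RPMI 1640 with 10% human AB serum. Ten-point compound titration preincubated 1 h at 37 C, 5% CO2, then TNF-alpha 1 nM final added for 16-18 h. Plasma IL-8 measured by electrochemiluminescent antibody sandwich assay; IC50 is the mean of at least three independent dose-response curves.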

A short description of series [1]: Clearance in Sprague-Dawley rat at 2 mg/kg, iv. Format: ADME, organism-based. Conditions: in vivo. Details: dose 2 mg/kg, route intravenous.
Series [2] can be described thus: Half life in Sprague-Dawley rat at 2 mg/kg, iv. Format: ADME, organism-based. Details: dose 2 mg/kg, route intravenous. Conditions: in vivo.
The nature of series [3]: AUC (0 to infinity) in Sprague-Dawley rat at 2 mg/kg, po. On the set-up: time infinity, dose 2 mg/kg, route oral. Format: ADME, organism-based. The note with it: plasma.
The target in series [4] is Mitogen-activated protein kinase 14 (Homo sapiens, UniProt Q16539). The experiment in a line: Inhibition of p38alpha at 1 uM relative to control.
Chain of Mitogen-activated protein kinase 14 (Q16539 whole entry): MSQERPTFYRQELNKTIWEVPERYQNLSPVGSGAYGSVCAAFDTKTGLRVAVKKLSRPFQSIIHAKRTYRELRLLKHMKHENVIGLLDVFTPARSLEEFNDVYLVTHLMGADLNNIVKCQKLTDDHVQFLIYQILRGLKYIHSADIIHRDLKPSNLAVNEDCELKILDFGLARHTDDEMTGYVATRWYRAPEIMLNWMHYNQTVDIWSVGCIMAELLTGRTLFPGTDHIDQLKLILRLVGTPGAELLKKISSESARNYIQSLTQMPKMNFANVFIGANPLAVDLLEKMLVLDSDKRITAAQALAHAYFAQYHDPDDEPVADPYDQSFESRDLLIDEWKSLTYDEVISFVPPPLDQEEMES
Series [5] has as its target RAF proto-oncogene serine/threonine-protein kinase (Homo sapiens, UniProt P04049). The experiment in a line: Inhibition of RAF1 at 1 uM relative to control.
The target in series [6] is Platelet-derived growth factor receptor alpha (Homo sapiens, UniProt P16234). The series is described as follows: Binding affinity to PDGFRalpha.
Chain of Platelet-derived growth factor receptor alpha (P16234 whole entry): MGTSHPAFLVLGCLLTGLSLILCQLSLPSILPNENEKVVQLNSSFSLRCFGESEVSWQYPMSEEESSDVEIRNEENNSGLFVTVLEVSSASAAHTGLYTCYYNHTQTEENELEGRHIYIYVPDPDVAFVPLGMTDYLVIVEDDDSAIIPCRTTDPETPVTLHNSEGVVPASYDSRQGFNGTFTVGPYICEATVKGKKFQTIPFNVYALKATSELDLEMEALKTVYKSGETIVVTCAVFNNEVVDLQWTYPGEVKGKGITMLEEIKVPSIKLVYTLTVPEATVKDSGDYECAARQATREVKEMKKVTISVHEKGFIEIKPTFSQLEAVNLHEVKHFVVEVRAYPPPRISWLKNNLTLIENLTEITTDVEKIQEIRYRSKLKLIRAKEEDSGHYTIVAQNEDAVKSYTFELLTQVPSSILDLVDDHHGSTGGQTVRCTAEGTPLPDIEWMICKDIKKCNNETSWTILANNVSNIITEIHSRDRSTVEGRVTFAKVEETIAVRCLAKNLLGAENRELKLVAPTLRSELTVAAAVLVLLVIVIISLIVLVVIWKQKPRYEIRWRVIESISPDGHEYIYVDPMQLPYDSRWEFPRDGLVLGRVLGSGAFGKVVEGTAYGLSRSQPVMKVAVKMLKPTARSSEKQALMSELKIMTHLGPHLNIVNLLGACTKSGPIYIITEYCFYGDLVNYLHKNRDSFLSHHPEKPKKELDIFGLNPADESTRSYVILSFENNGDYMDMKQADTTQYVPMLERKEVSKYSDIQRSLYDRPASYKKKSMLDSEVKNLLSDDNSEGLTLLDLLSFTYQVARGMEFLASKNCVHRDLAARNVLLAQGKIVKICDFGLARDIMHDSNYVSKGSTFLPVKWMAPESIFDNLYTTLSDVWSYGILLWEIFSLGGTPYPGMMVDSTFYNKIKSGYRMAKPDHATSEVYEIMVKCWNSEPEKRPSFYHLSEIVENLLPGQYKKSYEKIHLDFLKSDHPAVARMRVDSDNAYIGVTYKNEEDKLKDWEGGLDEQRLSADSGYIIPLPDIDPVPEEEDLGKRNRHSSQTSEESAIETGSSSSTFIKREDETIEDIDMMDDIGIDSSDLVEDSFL
Series [7] addresses Mitogen-activated protein kinase 11 (Homo sapiens, UniProt Q15759). The experiment in a line: Inhibition of p38beta.
In a further series the target is Cytochrome P450 2D6 (Homo sapiens, UniProt P10635). The series is described as follows: Inhibition of CYP2D6 in human liver microsomes. The series is classed as ADME, Microsome. In general terms: Liver microsomes are a subcellular fraction often used to study metabolism.
Chain of Cytochrome P450 2D6 (P10635 whole entry): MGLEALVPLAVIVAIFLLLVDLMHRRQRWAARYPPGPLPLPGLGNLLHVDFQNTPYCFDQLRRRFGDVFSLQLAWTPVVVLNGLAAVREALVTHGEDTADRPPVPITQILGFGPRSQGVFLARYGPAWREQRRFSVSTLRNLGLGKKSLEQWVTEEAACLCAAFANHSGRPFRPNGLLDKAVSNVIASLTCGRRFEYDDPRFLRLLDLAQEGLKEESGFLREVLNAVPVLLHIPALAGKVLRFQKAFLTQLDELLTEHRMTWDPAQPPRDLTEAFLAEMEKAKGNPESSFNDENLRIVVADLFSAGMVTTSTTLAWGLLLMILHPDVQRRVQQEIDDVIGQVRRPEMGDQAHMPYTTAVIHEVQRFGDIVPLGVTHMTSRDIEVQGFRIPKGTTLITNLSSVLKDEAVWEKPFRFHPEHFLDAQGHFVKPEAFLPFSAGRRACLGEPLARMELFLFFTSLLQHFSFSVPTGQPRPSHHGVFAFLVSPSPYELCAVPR
Another series concerns the target T1, Cytochrome P450 1A2 (Homo sapiens, UniProt P05177).
T1 sequence (P05177 whole entry): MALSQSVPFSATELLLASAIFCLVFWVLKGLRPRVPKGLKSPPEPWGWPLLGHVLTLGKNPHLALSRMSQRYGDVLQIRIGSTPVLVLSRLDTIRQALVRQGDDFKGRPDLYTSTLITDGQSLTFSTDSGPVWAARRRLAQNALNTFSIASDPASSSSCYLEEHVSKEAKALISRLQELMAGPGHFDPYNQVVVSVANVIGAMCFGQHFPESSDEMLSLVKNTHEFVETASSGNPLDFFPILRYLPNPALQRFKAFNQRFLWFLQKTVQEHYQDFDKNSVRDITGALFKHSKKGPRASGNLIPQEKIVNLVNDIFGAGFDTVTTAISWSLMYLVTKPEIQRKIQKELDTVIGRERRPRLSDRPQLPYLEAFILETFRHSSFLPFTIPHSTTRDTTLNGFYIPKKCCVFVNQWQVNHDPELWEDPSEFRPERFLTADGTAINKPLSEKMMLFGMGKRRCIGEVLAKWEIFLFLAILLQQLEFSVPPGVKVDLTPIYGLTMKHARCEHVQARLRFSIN
The series is described as follows: Induction of CYP1A2 in human hepatocytes at 25 uM. Format: ADME, cell-based, Hepatocyte.

Another series addresses T2, Cytochrome P450 2B6 (Homo sapiens, UniProt P20813).
T2 sequence (P20813 whole entry): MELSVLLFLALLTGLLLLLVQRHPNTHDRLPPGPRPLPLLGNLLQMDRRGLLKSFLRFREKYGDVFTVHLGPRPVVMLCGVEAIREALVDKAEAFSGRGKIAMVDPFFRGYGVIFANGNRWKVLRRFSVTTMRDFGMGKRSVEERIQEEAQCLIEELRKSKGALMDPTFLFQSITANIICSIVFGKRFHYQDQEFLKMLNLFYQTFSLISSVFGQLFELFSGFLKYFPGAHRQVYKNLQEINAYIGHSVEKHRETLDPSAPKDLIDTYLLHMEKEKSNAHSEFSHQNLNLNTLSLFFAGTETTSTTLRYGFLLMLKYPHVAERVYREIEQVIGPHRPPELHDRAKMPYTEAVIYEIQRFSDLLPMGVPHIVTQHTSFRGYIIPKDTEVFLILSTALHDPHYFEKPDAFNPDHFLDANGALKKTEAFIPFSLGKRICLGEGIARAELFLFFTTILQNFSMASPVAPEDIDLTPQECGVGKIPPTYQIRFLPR
The series is described as follows: Induction of CYP2B6 in human hepatocytes at 25 uM. The series is classed as ADME, cell-based, Hepatocyte.

Series [8] concerns the target T3, Nuclear receptor subfamily 1 group I member 2 (Homo sapiens, UniProt O75469).
T3 sequence (O75469 whole entry): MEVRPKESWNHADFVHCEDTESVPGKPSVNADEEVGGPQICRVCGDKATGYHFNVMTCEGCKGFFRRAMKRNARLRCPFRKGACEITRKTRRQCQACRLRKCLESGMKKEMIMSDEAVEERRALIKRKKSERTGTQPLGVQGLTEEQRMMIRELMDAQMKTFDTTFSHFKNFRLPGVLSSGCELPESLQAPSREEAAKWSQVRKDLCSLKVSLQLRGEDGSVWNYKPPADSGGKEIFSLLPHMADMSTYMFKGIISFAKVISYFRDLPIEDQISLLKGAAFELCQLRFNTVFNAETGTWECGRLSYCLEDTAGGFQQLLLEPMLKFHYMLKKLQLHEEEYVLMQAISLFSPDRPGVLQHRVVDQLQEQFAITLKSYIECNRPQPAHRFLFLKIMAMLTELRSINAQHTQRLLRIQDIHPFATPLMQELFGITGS
The experiment in a line: Transactivation of human PXR expressed in HepG2 cells at 10 uM after 24 hrs by luciferase reporter gene assay relative to rifampin. Format: cell-based. The note with it: hepg2, 24 h. Summed up:
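HepG2 cells transfected with a CYP3A4-promoter luciferase reporter and human PXR cDNA. Compound added from DMSO stocks to final 2 and 10 μM in buffer and incubated 24 h. Luciferase activity read by chemiluminescence and reported as percent of the rifampin (10 μM) positive control.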
In general terms: In a reporter assay the amount or activity of a reporter protein is the signal.

A further series has as its system Rattus norvegicus. The experiment in a line: Antiarthritic activity against porcine type 2 collagen-induced arthritis Lewis rat model assessed as area under the paw swelling curve at 0.01 to 1 mg/kg, po relative to control. Format: functional, organism-based. The method in brief:
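Lewis rats immunized by intradermal porcine type II collagen emulsified 1:1 in incomplete Freund's adjuvant. Grouped at disease onset (day 0, 10-12 days post-immunization). Oral dosing once daily for 7 days in 15% HPBCD, 1% HPMC, 1% Pluronic F68, pH 2.2. Paw diameter measured daily days 0-7.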

A short description of series [9]: Cmax in porcine type 2 collagen-induced arthritis Lewis rat model at 0.01 to 1 mg/kg, po. Conditions: in vivo. The series is classed as ADME, organism-based. On the set-up: dose 0.01-1 mg/kg, route oral.
Series [10] can be described thus: Trough plasma concentration in porcine type 2 collagen-induced arthritis Lewis rat model at 0.01 to 1 mg/kg, po after 24 hrs. Format: ADME, organism-based. On the set-up: dose 0.01-1 mg/kg, route oral.

Structures are written as SMILES. Active and inactive are the calls of the source. The rule behind the calls is not given here.

Chain of Mitogen-activated protein kinase 11 (Q15759 whole entry): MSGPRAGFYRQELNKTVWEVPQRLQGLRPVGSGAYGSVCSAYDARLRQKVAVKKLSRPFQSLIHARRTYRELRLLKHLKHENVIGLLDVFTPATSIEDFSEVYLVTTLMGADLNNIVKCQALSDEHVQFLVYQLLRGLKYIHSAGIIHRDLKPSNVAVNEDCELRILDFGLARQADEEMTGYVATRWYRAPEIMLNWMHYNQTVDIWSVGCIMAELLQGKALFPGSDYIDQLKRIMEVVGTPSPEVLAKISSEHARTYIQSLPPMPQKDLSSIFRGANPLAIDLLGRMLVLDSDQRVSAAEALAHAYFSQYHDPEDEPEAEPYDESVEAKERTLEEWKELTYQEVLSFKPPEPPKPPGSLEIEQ
Chain of RAF proto-oncogene serine/threonine-protein kinase (P04049 whole entry): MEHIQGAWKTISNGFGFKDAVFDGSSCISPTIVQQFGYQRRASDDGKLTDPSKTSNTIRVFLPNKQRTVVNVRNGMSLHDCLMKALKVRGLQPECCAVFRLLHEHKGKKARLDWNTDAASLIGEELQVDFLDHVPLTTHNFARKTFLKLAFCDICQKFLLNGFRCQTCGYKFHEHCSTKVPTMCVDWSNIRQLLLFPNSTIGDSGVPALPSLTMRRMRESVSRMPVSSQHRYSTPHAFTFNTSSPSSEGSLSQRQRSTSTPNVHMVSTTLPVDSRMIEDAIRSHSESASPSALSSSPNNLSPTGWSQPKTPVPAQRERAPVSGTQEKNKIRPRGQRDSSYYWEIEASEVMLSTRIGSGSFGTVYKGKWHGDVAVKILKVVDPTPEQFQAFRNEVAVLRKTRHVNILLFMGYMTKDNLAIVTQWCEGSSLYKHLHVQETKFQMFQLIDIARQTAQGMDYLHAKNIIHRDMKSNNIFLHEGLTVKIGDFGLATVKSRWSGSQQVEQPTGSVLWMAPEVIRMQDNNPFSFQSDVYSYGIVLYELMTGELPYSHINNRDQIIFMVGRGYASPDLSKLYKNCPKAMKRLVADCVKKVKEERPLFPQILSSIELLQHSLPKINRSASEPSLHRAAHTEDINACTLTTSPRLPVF

As a reminder, the IC50 is the concentration that gives 50% inhibition. One may read the clearance as the rate of elimination divided by the concentration. A word on the half-life: it is the time in which the quantity being followed falls by half. Low readings indicate rapid decline, high ones slow decline. Broadly, the AUC(0-inf) is total exposure, with the tail of the curve extrapolated. By inhibition is commonly meant the drop in the measured response relative to a control, in per cent. The low end stands for little suppression, the high end for strong suppression. For orientation: Kd means the constant that tells how readily two partners part at equilibrium. Higher therefore signals lower affinity. As usually defined, the Ki is the dissociation constant of the complex between target and ligand, obtained from inhibition or displacement. A high value points to weaker binding. As usually defined, the Cmax is the maximum level reached in the sampled fluid or tissue. Consider `Cc1ccc(C(=O)NC2CC2)cc1-c1cc2cnn(-c3c(F)cccc3F)c2n(C)c1=O`, for which the IC50 with Blood was 1.7 nM; at Cytochrome P450 2D6 it was more than 25000 nM. In addition, in series [1], the clearance is 3.67 mL/min/kg. In series [2], this molecule showed a half-life of 2.7 h. Besides, the AUC(0-inf) in series [3] came out at 3990 ng·h/mL. Also, the inhibition in [4] and in series [5] was less than 50% in each case. The Kd in series [6] was 1100 nM. The Ki in series [7] was found to be 2.5 nM. The Activity result is recorded as “Not Active” on Cytochrome P450 1A2, “Not Active” on Cytochrome P450 2B6 and 13% in series [8]. The outcome with Rattus norvegicus was Active. The molecule also came in with a Cmax in series [9] of 11 nM. Moreover, in series [10], the concentration at 24 h worked out at 4.4 nM.

Source of the values: ChEMBL document CHEMBL1156338 (J Med Chem, 2010).
